ChEMBL document CHEMBL1152819, “Evaluation of hexadecyloxypropyl-9-R-[2-(Phosphonomethoxy)propyl]- adenine, CMX157, as a potential treatment for human immunodeficiency virus type 1 and hepatitis B virus infections” (Antimicrob Agents Chemother, 2007)

Tests used:
[1] = system: Human immunodeficiency virus 1; assay: Antiviral activity against HIV1 in human MT2 cells; type: functional, organism-based
Summary of the method: (§1)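 MT-2 cells in RPMI 1640 with 10% FBS and 10 mM HEPES, infected with HIV-1 LAI at MOI 0.001 TCID50/cell. Incubated with threefold serial dilutions, three wells per dilution. EC50 taken as the concentration inhibiting p24 antigen production by 50%.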

[2] = Tmax in Sprague-Dawley rat at 100 mg/kg, po administered daily for 7 days measured on day 7; type: ADME, organism-based; parameters: dose 100 mg/kg, route oral; settings: in vivo
Summary of the method: (§2)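 Sprague-Dawley rats, 8–12 weeks old, dosed orally once daily for 7 days and not fasted. Blood taken at 0.5, 1, 2, 4, 12 and 24 h after dosing on days 1 and 7, one rat/sex/time point. Plasma deproteinized, analyte separated by mixed-mode HPLC and quantified by MS/MS, LOQ 1 ng/ml, values below LOQ set to zero. Noncompartmental analysis: Tmax read from plotted data, AUC by linear-log trapezoidal rule.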

Rattus norvegicus [3] = assay: Toxicity in Sprague-Dawley rat assessed as change in body weight at 10 to 100 mg/kg, po administered daily for 7 days; type: organism-based; parameters: dose 10-100 mg/kg, route oral; settings: in vivo, 168 h
Summary of the method: (§3)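 Sprague-Dawley rats (3/sex/group), 8–12 weeks old, given vehicle or 10, 30 or 100 mg/kg/day orally once daily for 7 days. Mortality, morbidity, clinical observations, body weight and food consumption recorded daily.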

[4] = Selectivity index, ratio of CC50 for human HepG2(2.2.15) cells to EC50 for HBV
[5] = Selectivity index, ratio of CC50 for human PBMC to EC50 for HIV1 clade B HT/92/599 isolate
Summary of the method: (§4)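 Fresh human PBMCs, seronegative for HIV and HBV, infected with HIV-1 clade B HT/92/599. Antiviral read-out by reverse transcriptase reduction; cytotoxicity by XTT staining. EC50, CC50 and CC50/EC50 taken from data plots, given as mean ± standard deviation of triplicate determinations.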

[6] = Tmax in Sprague-Dawley rat at 30 mg/kg, po administered daily for 7 days measured on day 7; type: ADME, organism-based; parameters: dose 30 mg/kg, route oral; settings: in vivo; summary of the method: as §2
[7] = AUC (0 to 24 hrs) in Sprague-Dawley rat at 10 mg/kg, po administered daily for 7 days measured on day 1; type: ADME, organism-based; parameters: time < 24 hr, dose 10 mg/kg, route oral; settings: plasma; summary of the method: as §2
[8] = AUC (0 to 24 hrs) in Sprague-Dawley rat at 10 mg/kg, po administered daily for 7 days measured on day 7; type: ADME, organism-based; parameters: time < 24 hr, dose 10 mg/kg, route oral; settings: plasma
Summary of the method: (§5)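 Oral once daily for 7 days, vehicle or 10, 30 or 100 mg/kg/day, Sprague-Dawley rats 8-12 weeks old, not fasted. Plasma sampled 0.5, 1, 2, 4, 12, 24 h after dosing on days 1 and 7 (1 rat/sex/time point). CMX157 and tenofovir measured by HPLC-MS/MS, LOQ 1 ng/ml (values below set to zero). Noncompartmental analysis; Cmax/Tmax by direct observation, AUC by linear-log trapezoidal rule.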

[9] = Tmax in Sprague-Dawley rat at 10 mg/kg, po administered daily for 7 days measured on day 1; type: ADME, organism-based; parameters: dose 10 mg/kg, route oral; settings: in vivo; summary of the method: as §2
Rattus norvegicus [10] = assay: Toxicity in Sprague-Dawley rat assessed as change in erythrocyte morphology at 10 to 100 mg/kg, po administered daily for 7 days; type: organism-based; parameters: dose 10-100 mg/kg, route oral; settings: in vivo, 168 h
Rattus norvegicus [11] = assay: Toxicity in Sprague-Dawley rat assessed as microscopic lesions at 10 to 100 mg/kg, po administered daily for 7 days; type: organism-based; parameters: dose 10-100 mg/kg, route oral; settings: in vivo, 168 h
Summary of the method: (§6)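 Sprague-Dawley rats (3/sex/group), 8–12 weeks old, given vehicle or 10, 30 or 100 mg/kg/day orally once daily for 7 days. Serum biochemistry, hematology and urinalysis done at day 7. At necropsy, control and high-dose rats examined grossly, organs weighed, and all tissues processed for histopathology.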

[12] = Cytotoxicity against human MT2 cells; type: cell-based
Summary of the method: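 MT-2 cells in RPMI 1640 with 10% FBS and 10 mM HEPES, exposed to threefold serial drug dilutions. CC50 calculated from cell counts and viability.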

Rattus norvegicus [13] = assay: Toxicity in Sprague-Dawley rat assessed as change in clinical chemistry parameters at 10 to 100 mg/kg, po administered daily for 7 days; type: organism-based; parameters: dose 10-100 mg/kg, route oral; settings: in vivo, 168 h; summary of the method: as §6
Rattus norvegicus [14] = assay: Toxicity in Sprague-Dawley rat assessed as change in coagulation parameters at 10 to 100 mg/kg, po administered daily for 7 days; type: organism-based; parameters: dose 10-100 mg/kg, route oral; settings: in vivo, 168 h
[15] = AUC (0 to 24 hrs) in Sprague-Dawley rat at 100 mg/kg, po administered daily for 7 days measured on day 1; type: ADME, organism-based; parameters: time < 24 hr, dose 100 mg/kg, route oral; settings: plasma; summary of the method: as §2
Rattus norvegicus [16] = assay: Toxicity in Sprague-Dawley rat assessed as hematological changes at 10 to 100 mg/kg, po administered daily for 7 days; type: organism-based; parameters: dose 10-100 mg/kg, route oral; settings: in vivo, 168 h; summary of the method: as §6
[17] = Selectivity index, ratio of CC50 for human HepG2 cells to EC50 for HBV
HepG2 = assay: Cytotoxicity against human HepG2 cells by MTS assay; type: cell-based; settings: Homo sapiens, HepG2
Summary of the method: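 Exponentially growing HepG2 cells (parent hepatoma line); cytostatic effect measured by MTS method.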

[18] = system: Human immunodeficiency virus 1; assay: Antiviral activity against HIV1 LAI in human MT2 cells assessed as inhibition of p24 antigen production by ELISA; type: functional, organism-based; settings: Human immunodeficiency virus 1, LAI; summary of the method: as §1
[19] = Elimination half life in Sprague-Dawley rat at 100 mg/kg, po administered daily for 7 days measured on day 7; type: ADME, organism-based; parameters: dose 100 mg/kg, route oral; settings: in vivo, read-out: beta t1/2 (converted); summary of the method: as §5
[20] = Elimination half life in Sprague-Dawley rat at 100 mg/kg, po administered daily for 7 days measured on day 1; type: ADME, organism-based; parameters: dose 100 mg/kg, route oral; settings: in vivo, read-out: beta t1/2 (converted); summary of the method: as §5
[21] = Cytotoxicity against human PBMC by XTT assay; type: cell-based; summary of the method: as §4
[22] = Cytotoxicity against human HepG2(2.2.15) cells after 24 hrs by neutral red uptake assay; type: cell-based; settings: Homo sapiens, HepG2 2.2.15, 24 h
Summary of the method: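 Confluent 2.2.15 cells given nine daily treatments. Neutral red uptake read by absorbance of internalized dye 24 h after the last treatment, three cultures per concentration.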

Rattus norvegicus [23] = assay: Toxicity in Sprague-Dawley rat assessed as change in gross necroscopy at 10 to 100 mg/kg, po administered daily for 7 days; type: organism-based; parameters: dose 10-100 mg/kg, route oral; settings: in vivo, 168 h; summary of the method: as §6
[24] = system: Human immunodeficiency virus 1; assay: Antiviral activity against HIV1 clade B HT/92/599 isolate in human PBMC assessed as reduction in reverse transcriptase; type: functional, organism-based; settings: Human immunodeficiency virus 1, clade B; summary of the method: as §4
[25] = Tmax in Sprague-Dawley rat at 100 mg/kg, po administered daily for 7 days measured on day 1; type: ADME, organism-based; parameters: dose 100 mg/kg, route oral; settings: in vivo; summary of the method: as §2
Rattus norvegicus [26] = assay: Toxicity in Sprague-Dawley rat assessed as change in food consumption at 10 to 100 mg/kg, po administered daily for 7 days; type: organism-based; parameters: dose 10-100 mg/kg, route oral; settings: in vivo, 168 h; summary of the method: as §3
[27] = AUC (0 to 24 hrs) in Sprague-Dawley rat at 30 mg/kg, po administered daily for 7 days measured on day 7; type: ADME, organism-based; parameters: time < 24 hr, dose 30 mg/kg, route oral; settings: plasma; summary of the method: as §5
Rattus norvegicus [28] = assay: Toxicity in Sprague-Dawley rat assessed as ophthalmological changes at 10 to 100 mg/kg, po administered daily for 7 days; type: organism-based; parameters: dose 10-100 mg/kg, route oral; settings: in vivo, 168 h
[29] = AUC (0 to 24 hrs) in Sprague-Dawley rat at 100 mg/kg, po administered daily for 7 days measured on day 7; type: ADME, organism-based; parameters: time < 24 hr, dose 100 mg/kg, route oral; settings: plasma; summary of the method: as §5
Rattus norvegicus [30] = assay: Toxicity in Sprague-Dawley rat assessed as change in urinalysis parameters at 10 to 100 mg/kg, po administered daily for 7 days; type: organism-based; parameters: dose 10-100 mg/kg, route oral; settings: in vivo, 168 h; summary of the method: as §6
Rattus norvegicus [31] = assay: Toxicity in Sprague-Dawley rat assessed as change in organ weight at 10 to 100 mg/kg, po administered daily for 7 days; type: organism-based; parameters: dose 10-100 mg/kg, route oral; settings: in vivo, 168 h; summary of the method: as §6
Hepatitis B virus [32] = assay: Antiviral activity against HBV in human HepAD38 cells assessed as intracellular viral DNA levels treated for 3 days measured on day 6 […] by RT-PCR; type: functional, organism-based
Summary of the method: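 HepAD38 cells seeded at 5 x 10^5/well, grown 2-3 days with 0.3 µg/ml tetracycline, then induced by PBS wash and tetracycline/G418-free medium with or without compound at 37°C, 5% CO2. Medium changed after 3 days. Intracellular HBV DNA measured on day 6 postinduction by TaqMan real-time PCR against a plasmid standard curve, given as % of mock.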

Hepatitis B virus [33] = assay: Antiviral activity against HBV in human HepG2(2.2.15) cells assessed as viral DNA levels treated for 9 days measured after 24 hrs; type: functional, organism-based
Summary of the method: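 Confluent 2.2.15 cells in RPMI 1640 with 2% FBS, given nine consecutive daily doses with daily medium change (six cultures per concentration on two replicate plates). HBV DNA quantified by blot hybridization 24 h after the last treatment.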

[34] = Tmax in Sprague-Dawley rat at 30 mg/kg, po administered daily for 7 days measured on day 1; type: ADME, organism-based; parameters: dose 30 mg/kg, route oral; settings: in vivo; summary of the method: as §2
[35] = Selectivity index, ratio of CC50 for human MT2 cells to EC50 for HIV1 LAI; type: toxicity, cell-based; settings: read-out: Ratio CC50/EC50
[36] = Tmax in Sprague-Dawley rat at 10 mg/kg, po administered daily for 7 days measured on day 7; type: ADME, organism-based; parameters: dose 10 mg/kg, route oral; settings: in vivo; summary of the method: as §2
Rattus norvegicus [37] = assay: Toxicity in Sprague-Dawley rat assessed as mortality at 10 to 100 mg/kg, po administered daily for 7 days; type: organism-based; parameters: dose 10-100 mg/kg, route oral; settings: in vivo, 168 h; summary of the method: as §3
[38] = AUC (0 to 24 hrs) in Sprague-Dawley rat at 30 mg/kg, po administered daily for 7 days measured on day 1; type: ADME, organism-based; parameters: time < 24 hr, dose 30 mg/kg, route oral; settings: plasma; summary of the method: as §2

Structure (SMILES): CCCCCCCCCCCCCCCCOCCCOP(=O)(O)COCCn1cnc2c(N)nc(N)nc21
- EC50 [1]: 0.02 nM

Structure (SMILES): CCCCCCCCCCCCCCCCOCCCOP(=O)(O)CO[C@H](C)Cn1cnc2c(N)ncnc21 [TENOFOVIR EXALIDEX]
- Tmax [2]: 2 h
- Activity (Rattus norvegicus [3]): Non-toxic
- Ratio CC50/EC50 [4]: >187.5
- Ratio CC50/EC50 [5]: 12000
- Tmax [6]: 1 h
- AUC(0-t) at 24 h [7]: 442 ng·h/mL
- AUC at 24 h [8]: 435 ng·h/mL
- Tmax [9]: 0.5 h
- Activity (Rattus norvegicus [10]): Non-toxic
- Activity (Rattus norvegicus [11]): Non-toxic
- CC50 [12]: 54000 nM
- Activity (Rattus norvegicus [13]): Non-toxic
- Activity (Rattus norvegicus [14]): Non-toxic
- AUC(0-t) at 24 h [15]: 5410 ng·h/mL
- Activity (Rattus norvegicus [16]): Non-toxic
- Ratio CC50/EC50 [17]: 38.4
- EC50 (HepG2): > 18800 nM
- EC50 [18]: < 0.01 nM
- half-life [19]: 1.6 h
- half-life [20]: 2.5 h
- CC50 [21]: 144000 nM
- EC50 [22]: > 300000 nM
- Activity (Rattus norvegicus [23]): Non-toxic
- EC50 [24]: 12 nM
- Tmax [25]: 2 h
- Activity (Rattus norvegicus [26]): Non-toxic
- AUC at 24 h [27]: 1540 ng·h/mL
- Activity (Rattus norvegicus [28]): Non-toxic
- AUC at 24 h [29]: 8410 ng·h/mL
- Activity (Rattus norvegicus [30]): Non-toxic
- Activity (Rattus norvegicus [31]): Non-toxic
- EC50 (Hepatitis B virus [32]): 490 nM
- EC50 (Hepatitis B virus [33]): 1600 nM
- Tmax [34]: 2 h
- selectivity ratio [35]: > 5.4e+06
- Tmax [36]: 0.5 h
- Activity (Rattus norvegicus [37]): Non-toxic
- AUC(0-t) at 24 h [38]: 1830 ng·h/mL

Structure (SMILES): CCCCCCCCCCCCCCCCOCCCOP(=O)(O)COCCn1cnc2c(NC3CC3)nc(N)nc21
- EC50 [1]: 0.02 nM
